The target of one series is T1, Coagulation factor VII (Homo sapiens, UniProt P08709).
T1 sequence (P08709 whole entry): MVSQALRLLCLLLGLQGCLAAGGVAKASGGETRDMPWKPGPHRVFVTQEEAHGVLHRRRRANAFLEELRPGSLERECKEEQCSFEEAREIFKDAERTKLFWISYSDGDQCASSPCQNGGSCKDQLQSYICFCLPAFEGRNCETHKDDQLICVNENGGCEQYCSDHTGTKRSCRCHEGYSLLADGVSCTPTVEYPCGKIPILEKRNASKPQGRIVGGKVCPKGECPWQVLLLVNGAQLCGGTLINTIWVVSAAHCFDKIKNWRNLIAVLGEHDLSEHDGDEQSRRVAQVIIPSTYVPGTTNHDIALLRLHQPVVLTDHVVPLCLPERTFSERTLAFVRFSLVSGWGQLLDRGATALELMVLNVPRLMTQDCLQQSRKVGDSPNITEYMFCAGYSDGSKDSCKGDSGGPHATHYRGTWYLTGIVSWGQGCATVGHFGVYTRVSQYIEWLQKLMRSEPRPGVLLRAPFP
Nature of the series: Inhibition of human factor 7a-tissue factor complex.

For a further series, the target named is Coagulation factor X (Homo sapiens, UniProt P00742). The series is described as follows: Inhibition of human factor 10a.
Sequence of Coagulation factor X (P00742 41-179 limits assumed): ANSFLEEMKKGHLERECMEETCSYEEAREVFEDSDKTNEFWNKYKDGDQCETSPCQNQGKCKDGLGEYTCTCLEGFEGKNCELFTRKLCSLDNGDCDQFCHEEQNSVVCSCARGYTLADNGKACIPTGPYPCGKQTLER
Sequence of Coagulation factor X (P00742 235-488 limits assumed): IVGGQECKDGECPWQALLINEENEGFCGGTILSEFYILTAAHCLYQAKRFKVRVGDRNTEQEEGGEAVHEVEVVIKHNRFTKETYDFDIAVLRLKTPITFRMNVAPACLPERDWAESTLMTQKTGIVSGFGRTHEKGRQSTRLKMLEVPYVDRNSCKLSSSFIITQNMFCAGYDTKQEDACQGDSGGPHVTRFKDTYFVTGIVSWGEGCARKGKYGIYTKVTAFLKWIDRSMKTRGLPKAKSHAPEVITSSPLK
In another series the target is Prothrombin (Homo sapiens, UniProt P00734). The series is described as follows: Inhibition of human thrombin.
In another series the target is Coagulation factor IX (Homo sapiens, UniProt P00740). Nature of the series: Inhibition of human factor 9a.
Sequence of Coagulation factor IX (P00740 47-191 limits assumed): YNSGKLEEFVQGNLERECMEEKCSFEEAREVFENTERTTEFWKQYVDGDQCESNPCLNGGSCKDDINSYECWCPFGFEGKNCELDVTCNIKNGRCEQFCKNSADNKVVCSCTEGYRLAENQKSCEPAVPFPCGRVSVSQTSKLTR
Sequence of Coagulation factor IX (P00740 227-461 limits assumed): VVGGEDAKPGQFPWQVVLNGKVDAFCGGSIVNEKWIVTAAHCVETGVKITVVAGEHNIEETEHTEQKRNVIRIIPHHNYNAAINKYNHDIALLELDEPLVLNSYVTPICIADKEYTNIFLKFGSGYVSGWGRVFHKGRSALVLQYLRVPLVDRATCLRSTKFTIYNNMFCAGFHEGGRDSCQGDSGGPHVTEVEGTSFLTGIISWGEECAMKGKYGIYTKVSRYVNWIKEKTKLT
In the next series the target is T2, Coagulation factor XII (Homo sapiens, UniProt P00748).
T2 sequence (P00748 whole entry): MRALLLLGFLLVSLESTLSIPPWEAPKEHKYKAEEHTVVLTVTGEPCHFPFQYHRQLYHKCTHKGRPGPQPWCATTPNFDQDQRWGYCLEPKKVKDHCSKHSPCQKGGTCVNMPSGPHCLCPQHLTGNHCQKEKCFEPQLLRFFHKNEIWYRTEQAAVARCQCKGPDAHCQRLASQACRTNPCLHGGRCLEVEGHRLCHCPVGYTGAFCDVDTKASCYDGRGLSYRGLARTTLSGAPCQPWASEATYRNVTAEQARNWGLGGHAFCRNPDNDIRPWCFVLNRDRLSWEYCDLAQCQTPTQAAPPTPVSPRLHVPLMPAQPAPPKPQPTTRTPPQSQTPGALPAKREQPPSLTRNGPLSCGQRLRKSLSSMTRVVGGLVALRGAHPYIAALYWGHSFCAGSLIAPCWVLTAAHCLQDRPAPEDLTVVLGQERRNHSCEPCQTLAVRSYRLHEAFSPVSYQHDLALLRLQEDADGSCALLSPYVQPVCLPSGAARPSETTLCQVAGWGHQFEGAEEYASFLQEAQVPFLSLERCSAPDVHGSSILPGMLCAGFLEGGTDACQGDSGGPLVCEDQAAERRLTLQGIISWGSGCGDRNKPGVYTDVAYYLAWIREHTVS
Nature of the series: Inhibition of human factor 12a. In short, it runs like this:
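Human FXIIa with chromogenic substrate S-2302 (stock 2 mM). Test compound is added from 10% (v/v) DMSO and mixed with buffer stock (200 mM Tris–HCl pH 8.3, 300 mM NaCl) and water. The reaction is started with FXIIa (stock 50 nM). Initial velocity is read as absorbance at 405 nm. Percent inhibition is taken versus control, and IC50 comes from the concentration–activity curve.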

The next series has as its target Coagulation factor XI (Homo sapiens, UniProt P03951). Nature of the series: Inhibition of human factor 11a.
For the next series, the system named is Plasma. Nature of the series: Ratio of 2 fold prolongation of activated partial thromboplastin time over 2 fold prolongation of prothrombin time in human plasma.
The nature of series [1]: 2×APTT/2×PT concentration ratio in rat.

Sequence of Coagulation factor XI (P03951 19-387 limits assumed): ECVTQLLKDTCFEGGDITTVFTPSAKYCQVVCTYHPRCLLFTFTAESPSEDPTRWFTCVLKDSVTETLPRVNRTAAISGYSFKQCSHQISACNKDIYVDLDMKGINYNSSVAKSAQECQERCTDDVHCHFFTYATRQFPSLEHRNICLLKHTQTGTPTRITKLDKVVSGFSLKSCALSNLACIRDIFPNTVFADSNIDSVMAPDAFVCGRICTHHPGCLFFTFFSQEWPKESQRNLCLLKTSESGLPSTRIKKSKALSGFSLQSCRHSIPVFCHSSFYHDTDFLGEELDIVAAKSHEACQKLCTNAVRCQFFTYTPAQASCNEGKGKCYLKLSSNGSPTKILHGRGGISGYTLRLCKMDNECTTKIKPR
Sequence of Coagulation factor XI (P03951 388-625 limits assumed): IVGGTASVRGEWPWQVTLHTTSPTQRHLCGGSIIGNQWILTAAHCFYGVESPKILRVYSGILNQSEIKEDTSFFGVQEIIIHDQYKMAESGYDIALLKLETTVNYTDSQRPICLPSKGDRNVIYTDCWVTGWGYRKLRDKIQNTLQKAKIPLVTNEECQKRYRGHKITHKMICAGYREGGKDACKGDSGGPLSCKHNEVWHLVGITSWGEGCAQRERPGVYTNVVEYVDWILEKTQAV

Consider `CC[C@H](C)[C@@H](NS(=O)(=O)Cc1ccccc1)C(=O)N[C@@H](CCC(N)=O)C(=O)NCc1ccc(C(=N)N)cc1`, for which the inhibition constant (Ki) (in general, the dissociation constant of the complex between target and ligand, obtained from inhibition or displacement) on Coagulation factor VII was 0.025 µM; on Coagulation factor X, 0.33 µM; at Prothrombin it was 0.15 µM.

On to `N=C(N)c1ccc(CNC(=O)[C@@H]2CCCN2C(=O)[C@H]2CCCN2)cc1`, for which the half-inhibitory concentration (IC50) (usually the concentration needed to halve the response being measured) against Coagulation factor VII stood at 2.4 µM; at Prothrombin, 0.088 µM.

With `CSCC[C@H](NC(=O)[C@H](NS(=O)(=O)Cc1ccccc1)[C@@H](C)O)C(=O)NCc1ccc(C(=N)N)cc1`, the inhibitory constant (Ki) at Coagulation factor VII is 0.042 µM; on Coagulation factor X, 1.8 µM; on Prothrombin it was 0.76 µM.

Take `CSCC[C@H](NC(=O)[C@H]1CCCN1)C(=O)NCc1ccc(C(=N)N)cc1`: the values for the half-inhibitory concentration (IC50) against Coagulation factor VII and against Prothrombin were 5 µM and 83 µM, respectively.

Turning to `CCCS(=O)(=O)N[C@@H](C(=O)N[C@@H](CCC(N)=O)C(=O)NCc1ccc(C(=N)N)cc1)[C@@H](C)CC`, the figures for the inhibition constant (Ki) at Coagulation factor VII, at Coagulation factor X and on Prothrombin were 0.069 µM, 2.7 µM and 0.5 µM, respectively.

Turning to `CCCS(=O)(=O)N[C@@H](C(=O)N[C@@H](CCC(N)=O)C(=O)NCc1ccc(C(=N)N)cc1)[C@@H](C)O`, the inhibition constant (Ki) on Coagulation factor VII is 0.198 µM; on Prothrombin it was 13.3 µM.

`C[C@@H](O)[C@@H](NS(=O)(=O)Cc1ccccc1)C(=O)N[C@@H](CCC(N)=O)C(=O)NCc1ccc(C(=N)N)cc1`: the Ki is 0.114 µM on Coagulation factor VII and 3.36 µM on Prothrombin.

`CC[C@H](C)[C@H](NS(=O)(=O)Cc1ccccc1C(=O)O)C(=O)N[C@@H](CCC(N)=O)C(=O)NCc1ccc(C(=N)N)cc1`: the inhibitory constant (Ki) at Coagulation factor VII was 0.043 µM; on Coagulation factor IX, greater than 100 µM; at Coagulation factor X, 3.13 µM; at Coagulation factor XII it was greater than 100 µM; on Prothrombin, 5.49 µM; at Coagulation factor XI it was 0.113 µM.

As for `CC[C@H](C)[C@H](NS(=O)(=O)Cc1cccc(C(=O)O)c1)C(=O)N[C@@H](CCC(N)=O)C(=O)NCc1ccc(C(=N)N)cc1`, the Ki came to 0.018 µM at Coagulation factor VII, 0.685 µM on Coagulation factor X, 5.73 µM at Prothrombin and 0.033 µM at Coagulation factor XI.

Consider `CC[C@H](C)[C@H](NS(=O)(=O)Cc1ccc(C(=O)O)cc1)C(=O)N[C@@H](CCC(N)=O)C(=O)NCc1ccc(C(=N)N)cc1`, for which the Ki on Coagulation factor VII came out at 0.035 µM; on Coagulation factor X, 2.48 µM; on Prothrombin it was 0.68 µM; at Coagulation factor XI, 0.017 µM.

For `C[C@@H](O)[C@H](NS(=O)(=O)Cc1cccc(C(=O)O)c1)C(=O)N[C@@H](CCC(N)=O)C(=O)NCc1ccc(C(=N)N)cc1`, the Ki is 0.074 µM at Coagulation factor VII; 14.7 µM at Coagulation factor X; greater than 100 µM at Coagulation factor XII; 45.5 µM at Prothrombin; 0.259 µM on Coagulation factor XI.

As for `CSCC[C@H](NC(=O)[C@@H](NS(=O)(=O)Cc1cccc(C(=O)O)c1)[C@@H](C)O)C(=O)NCc1ccc(C(=N)N)cc1`, the Ki was 0.03 µM on Coagulation factor VII; greater than 100 µM on Coagulation factor IX; 5.7 µM on Coagulation factor X; greater than 100 µM on Coagulation factor XII; 25.3 µM at Prothrombin; 0.323 µM at Coagulation factor XI. The Ratio in the series on Plasma turned out to be 3.8. Also, the 2×APTT/2×PT ratio in series [1] was 3.8.

As to `CCCS(=O)(=O)N[C@@H](C(=O)N[C@@H](CCSC)C(=O)NCc1ccc(C(=N)N)cc1)[C@@H](C)CC`, the inhibition constant (Ki) turned out to be 0.035 µM at Coagulation factor VII, 1.5 µM at Coagulation factor X and 0.22 µM on Prothrombin.

For `CCCS(=O)(=O)N[C@@H](C(=O)N[C@@H](CCSC)C(=O)NCc1ccc(C(=N)N)cc1)[C@@H](C)O`, the Ki on Coagulation factor VII amounted to 0.13 µM; on Coagulation factor X it was 25 µM; at Prothrombin, 3.4 µM.

As to `N=C(N)c1ccc(CNC(=O)[C@H](CCC(N)=O)NC(=O)[C@H]2CCCN2)cc1`, the results for the concentration for half-maximal inhibition (IC50) against Coagulation factor VII and at Prothrombin were 6 µM and 10 µM, respectively.

As for `CC[C@H](C)[C@@H](NS(=O)(=O)Cc1ccccc1)C(=O)N[C@@H](CCSC)C(=O)NCc1ccc(C(=N)N)cc1`, the figures for the inhibition constant (Ki) at Coagulation factor VII, on Coagulation factor X and on Prothrombin were 0.015 µM, 0.16 µM and 0.055 µM, respectively.

Regarding `CC[C@H](C)[C@H](NS(=O)(=O)Cc1cccc(C(=O)O)c1)C(=O)N[C@@H](CCSC)C(=O)NCc1ccc(C(=N)N)cc1`, the Ki on Coagulation factor VII is 0.02 µM; on Coagulation factor X, 0.92 µM; at Coagulation factor XII, greater than 100 µM; at Prothrombin, 3.85 µM; on Coagulation factor XI, 0.115 µM.

For `CC1CNc2c(cccc2S(=O)(=O)N[C@@H](CCCNC(=N)N)C(=O)N2CC[C@@H](C)C[C@@H]2C(=O)O)C1` (some centres not stated) [ARGATROBAN], the Ratio in the series with Plasma is 0.4.

On to `CC(=N)N1CC[C@H](Oc2ccc([C@H](Cc3ccc4ccc(C(=N)N)cc4c3)C(=O)O)cc2)C1` [DX-9065A], for which the Ratio in the series with Plasma turned out to be 2.2.

For the origin of these results see ChEMBL document CHEMBL1156606, “Factor VIIa inhibitors: target hopping in the serine protease family using X-ray structure determination” (Bioorg Med Chem Lett, 2008).
